For one molecule, Activity, MIC and IC50 results are on record in ChEMBL document CHEMBL2331370, “Structure and absolute configuration of fumiquinazoline L, an alkaloid from a gorgonian-derived Scopulariopsis sp. fungus” (J Nat Prod, 2013).

Structures are written as SMILES. Calls of active or inactive are those of the source.

As a reminder, the MIC is the smallest concentration in the dilution series that meets the test's criterion for growth inhibition. Read a low MIC as greater potency. One may read the IC50 as the concentration needed to halve the response being measured. A lower IC50 goes with higher potency.

One assay concerns Vibrio anguillarum. The assay can be described thus: Antibacterial activity against Vibrio anguillarum ATCC 19019 at 50 uM after 24 hrs by serial dilution technique. Type of assay: functional, organism-based. An outline of the steps:
(§1)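 Broth serial dilution MIC in 96-well plates. Compound given as DMSO stock. Strains grown overnight at 37 °C in LB broth, then diluted to 106 cfu/mL. Positive control ciprofloxacin; DMSO as negative control; LB broth as blank. Incubation 37 °C, 24 h, then plates read at 630 nm.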

The subject of the next assay is Escherichia coli. Briefly: Antibacterial activity against Escherichia coli ATCC 25922 at 50 uM after 24 hrs by serial dilution technique. The class given is functional, organism-based. The essentials:
as §1

The next assay concerns Staphylococcus aureus. Briefly: Antibacterial activity against Staphylococcus aureus ATCC 27154 at 50 uM after 24 hrs by serial dilution technique. Type of assay: functional, organism-based. An outline of the steps:
as §1

For the next assay, the system named is Micrococcus. Briefly: Antibacterial activity against Micrococcus tetragenus ATCC 13623 at 50 uM after 24 hrs by serial dilution technique. Type of assay: functional, organism-based. An outline of the steps: as §1
For another assay, the system named is Bacillus cereus. Briefly: Antibacterial activity against Bacillus cereus ACCC 11077 at 50 uM after 24 hrs by serial dilution technique. Type of assay: functional, organism-based. The essentials: as §1
A further assay deals with Micrococcus luteus. The assay can be described thus: Antibacterial activity against Micrococcus luteus ATCC 49732 at 50 uM after 24 hrs by serial dilution technique. The class given is functional, organism-based. The essentials: as §1
For another assay, the system named is Vibrio parahaemolyticus. Briefly: Antibacterial activity against Vibrio parahaemolyticus ATCC 17802 after 24 hrs by serial dilution technique. The class given is functional. The conditions noted are these: ATCC 17802, 24 h. An outline of the steps:
as §1

The next assay has as its system Staphylococcus. Briefly: Antibacterial activity against Staphylococcus albus ATCC 8799 after 24 hrs by serial dilution technique. Type of assay: functional. The conditions noted are these: ATCC 8799, 24 h. The essentials:
as §1

Another assay relates to Bacillus subtilis. Briefly: Antibacterial activity against Bacillus subtilis ATCC 6633 after 24 hrs by serial dilution technique. The conditions noted are these: ATCC 6633, 24 h. Type of assay: functional. The essentials: as §1
The test system of the next assay is K562. Briefly: Cytotoxicity against human K562 cells at 100 uM after 6 days by MTT assay. The class given is functional, cell-based. Background: Formazan colour is commonly taken as a measure of viable cells.
A further assay relates to Bel-7402. Briefly: Cytotoxicity against human Bel7402 cells at 100 uM after 6 days by MTT assay. Type of assay: functional, cell-based.
The subject of a further assay is SGC-7901. Briefly: Cytotoxicity against human SGC7901 cells at 100 uM after 6 days by MTT assay. Type of assay: functional, cell-based.
In the next assay the test system is A549. Briefly: Cytotoxicity against human A549 cells after 6 days by MTT assay. The class given is functional, cell-based. The following applies: A549, 144 h.
Another assay deals with SPC-A1. Briefly: Cytotoxicity against human SPC-A1 cells at 100 uM after 6 days by MTT assay. Type of assay: functional, cell-based.

As for `CC(C)[C@@H]1N[C@@H]2N(C1=O)c1ccccc1[C@]21C[C@@H]2C(=O)N[C@](C)(O1)c1nc3ccccc3c(=O)n12` [FUMIQUINAZOLINE L], the outcome with Vibrio anguillarum, in the assay with Escherichia coli, with Staphylococcus aureus, with Micrococcus, in the assay with Bacillus cereus and in the assay with Micrococcus luteus was inactive. The result with K562, in the assay with Bel-7402, with SGC-7901 and in the assay on SPC-A1 was inactive. The MIC with Vibrio parahaemolyticus, with Staphylococcus and in the assay with Bacillus subtilis was above 50 µM each time. Further, the IC50 in the assay on A549 was above 10 µM.
